Shown are actives, neighbours in structure and some others; about 0.95% of the full set was active somewhere.
HSV augment = enhancers of HSV replication in host cells, fold increase, host cell viability; 0.005% of 220,000 active; HSV replication augmentation in cells; maximum fold increase; in the data active = maximum fold increase above about 1.5; inconclusive = no clear call, values can overlap the other calls; tested in PC3 cells
ABCB1 inh = ABCB1 efflux pump inhibitors, primary screen, cell-based, multiplex, flow cytometry, ABCG2 counter-screen; AID 1326, 2008; CCRF-Adr cells, JC-1 efflux; inhibition, % at 6.6 µM; 0.067% of 190,000 active; ATP-dependent translocase ABCB1 (Homo sapiens), P08183; in the data active = inhibition above about 40%;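 also: 0% = vehicle and 100% = reference inhibitor; higher value means more JC-1 retained so stronger ABCB1 efflux block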
p47phox inh = p47phox/p22phox peptide binding inhibitors, primary screen, biochemical, uHTS, NADPH oxidase regulatory subunit | inhibition, % at 24.7 µM | fluorescence polarization, 2 h | 0.53% of 220,000 active | Neutrophil cytosol factor 1 (Homo sapiens), P14598 | AID 1274, 2008;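 active = inhibition above about 30%, limit read from the data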;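 also: 0% = p47phox with labelled peptide and 100% = labelled peptide alone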
ABCG2 block = ABCG2 efflux pump inhibitors, primary screen, multiplex with ABCB1, IgMXP3 cells, flow cytometry | 0.1% of 190,000 active | Broad substrate specificity ATP-binding cassette transporter ABCG2 (Homo sapiens), Q9UNQ0 | inhibition, % at 6.6 µM | JC-1 efflux | AID 1325, 2008;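 active = inhibition above 80%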;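 also: 0% = DMSO and 100% = nicardipine control wells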
Target sequence (Q9UNQ0 whole entry, looked up): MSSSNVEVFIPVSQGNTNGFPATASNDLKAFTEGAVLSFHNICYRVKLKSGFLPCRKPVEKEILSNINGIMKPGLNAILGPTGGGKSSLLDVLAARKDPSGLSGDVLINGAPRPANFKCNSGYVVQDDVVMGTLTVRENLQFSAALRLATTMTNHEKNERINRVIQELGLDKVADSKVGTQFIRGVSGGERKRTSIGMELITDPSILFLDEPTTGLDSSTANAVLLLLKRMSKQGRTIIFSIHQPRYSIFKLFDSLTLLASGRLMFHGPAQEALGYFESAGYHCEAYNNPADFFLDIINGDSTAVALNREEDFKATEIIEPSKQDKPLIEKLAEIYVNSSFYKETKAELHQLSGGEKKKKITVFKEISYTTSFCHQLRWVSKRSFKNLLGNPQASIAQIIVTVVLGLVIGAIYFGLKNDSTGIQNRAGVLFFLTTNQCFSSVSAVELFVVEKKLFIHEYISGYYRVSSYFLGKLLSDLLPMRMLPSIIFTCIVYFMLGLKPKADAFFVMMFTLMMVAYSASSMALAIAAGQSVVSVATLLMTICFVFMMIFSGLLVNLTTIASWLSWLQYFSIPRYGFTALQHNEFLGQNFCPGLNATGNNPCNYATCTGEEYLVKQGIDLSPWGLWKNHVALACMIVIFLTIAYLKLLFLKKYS
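Measure – % inhibition of efflux relative to nicardipine and DMSO · Test system – ABCG2 IgMXP3 and barcoded ABCB1 CCRF-Adr cell mix · Control set – nicardipine as high control, DMSO as low control · Compound – one concentration, 6.6 µM final · Signal – flow cytometry of retained JC-1 fluorescence · Timing – 10 min exposure at 25 °C with rotation, no wash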
Arbovirus inh = antivirals against arbovirus infection, primary screen, cell-based, full library, 10K replicate subset; 0.37% of 200,000 active; AID 1251, 2008; inhibition, % at 10 µM; arbovirus infection cell-based antiviral screen; in the data active = inhibition above about 30%
Furin inhibitor = human furin inhibitors, primary screen, biochemical, fluorescence intensity; purified furin, fluorogenic substrate cleavage; P09958; AID 463115, 2010; 0.061% of 220,000 active; inhibition, % at 20 µM or 30 µM; in the data active = inhibition above about 25%
Numbers without * were called inactive; i = inactive; ? = inconclusive; . = no result shown; + = active, no number.

SMILES	HSV augment	ABCB1 inh	p47phox inh	ABCG2 block	Arbovirus inh	Furin inhibitor
CN(C)S(=O)(=O)c1cc(NC(=O)COC(=O)Cc2ccc(Br)cc2)ccc1Cl	i	1.2	-3.3	0.7	2.1	-13.6
COc1cccc(-c2cc(C(=O)Nc3cnn(Cc4ccccc4C)c3)no2)c1	.	0.0	70.0*	1.2	-14.1	-14.3
CCOC(=O)C1=C(C)OC(N)=C(C#N)C1c1cc2cc(C)ccc2nc1N1CCCCC1 (stereo not drawn)	.	0.5	48.6*	0.0	4.0	-18.1
Cc1ccc(OCC(=O)N2CCCC(CCC(=O)N(C)CCc3ccccn3)C2)cc1 (stereo not drawn)	i	-0.3	-1.0	0.3	-0.2	-12.0
O=C(N=Nc1c(O)[nH]c2ccc(Br)cc12)c1cc(-c2cccs2)nc2ccccc12	i	0.1	59.8*	3.3	-13.3	-25.5
CC(=O)Nc1ccc(C(=O)Nc2nc(-c3cccnc3)cs2)cc1	i	-0.7	3.3	0.7	24.8	-19.8
O=C(CSc1nnc(CNC(=O)c2c(F)cccc2Cl)o1)Nc1ccc2c(c1)OCO2	i	0.6	31.1*	4.1	14.2	-22.9
C/C(=N\NC(=O)c1ccccc1)c1ccc(NC(=O)c2cccs2)cc1	i	0.4	-1.1	12.5	25.9	-9.1
OCCNc1nc(Nc2ccccc2)nc2ccccc12	i	6.1	4.6	8.0	34.0*	-8.2
CCn1c(-c2ccccc2O)n[nH]c1=S	i	-0.1	32.7*	-0.4	-4.8	-14.2
C=CCN(C(=O)c1cccc(N2C(=O)C3CC=CC(C)C3C2=O)c1)c1ccccc1 (stereo not drawn)	i	1.0	-4.0	4.4	30.2*	-21.0
Cc1cc(C(F)(F)F)nc(-n2cc(-c3ccccc3)nn2)n1	i	1.1	-5.7	6.7	3.3	-25.0
COc1ccc(OC)c(NC(=O)c2cccc(C)c2[N+](=O)[O-])c1	i	-1.4	-8.4	4.7	7.3	-14.7
Cn1nc(N)c2c(-c3ccccc3)c(C#N)c(N)nc21	i	2.2	-3.4	10.2	-3.6	-12.7
O=C(Nc1nc(-c2ccco2)cs1)c1ccccc1	i	0.7	-19.1	6.0	62.3*	-25.7
Cc1oc(-c2ccc(Cl)cc2)nc1CN1CCC(C(=O)N2CCN(Cc3ccccc3)CC2)CC1	.	0.4	0.9	1.8	-36.6	2.3
COc1cc(/C=C/C(=O)OCC(=O)NC(=O)NC(C)C)ccc1O	i	.	3.0	.	.	27.2*
O=[N+]([O-])c1ccc(Cl)c(S(=O)(=O)n2ccnc2)c1	i	.	-8.9	.	.	-20.9
O=C(/C=C/c1cccs1)Nc1nc(-c2ccccc2)cs1	i	-0.3	-20.6	2.8	24.9	-8.4
Cc1cccc(OCc2nnc(SCC(=O)N3CC(=O)Nc4ccccc43)o2)c1	i	1.3	-0.3	12.6	-0.6	-21.8
CCN(CC)c1ccc(/C=C2\CCC(/C=C(\C#N)C(=O)Nc3ccccc3F)=C2N2CCOCC2)cc1	i	9.4	119.8*	0.0	-4.7	-13.4
CCOC(=O)C1=C(C)C(c2ccc(OC)cc2OC)NC(=O)N1 (stereo not drawn)	i	1.2	-5.0	89.7*	-7.9	-15.4
Oc1ccc(Br)cc1C=Nc1ccc2c3c(cccc13)CC2	?	-0.3	-15.0	-0.1	-6.3	-5.2
ClC1(Cl)CC1Cn1cnc2ccccc21 (stereo not drawn)	i	0.1	1.6	1.3	0.1	-25.7
Cc1nn(C)c(C)c1CN(C)C(=O)CCCC(=O)O	i	0.0	-1.6	-0.2	-0.9	25.1*
C=CCOc1ccc(CNCCc2ccc(S(N)(=O)=O)cc2)cc1	i	0.1	-5.5	-0.5	-4.0	-20.6
Cc1cc(C)nc(SCc2ccc(C(=O)NNC(=O)Nc3cccc(Cl)c3)cc2)n1	i	-0.4	31.9*	-2.2	-42.1	-28.4
O=C(NCCCO)Nc1ccc2nc(-c3ccco3)c(-c3ccco3)nc2c1	.	-0.5	-76.5	-1.9	33.4*	-15.4
CCCN(CCC)S(=O)(=O)c1cccc(C(=O)Nc2ccc3c(c2)OCO3)c1	.	0.0	165.4*	0.1	-24.3	-10.0
